In ChEMBL document CHEMBL1649256, “Comparison of assessment of oxygen consumption, Etest, and CLSI M38-A2 broth microdilution methods for evaluation of the susceptibility of Aspergillus fumigatus to posaconazole” (2009):
Converted amounts (≈) assume the structure as drawn.

Columns and labels:
Type in all cases: functional
Aspergillus fumigatus [1] = test: Antimicrobial activity against Aspergillus fumigatus isolate 43 by CLSI M38-A2 broth microdilution method
Aspergillus fumigatus [2] = test: Antimicrobial activity against Aspergillus fumigatus isolate 44 by CLSI M38-A2 broth microdilution method
Aspergillus fumigatus [3] = test: Antimicrobial activity against Aspergillus fumigatus isolate 46 by CLSI M38-A2 broth microdilution method
Aspergillus fumigatus [4] = test: Antimicrobial activity against Aspergillus fumigatus isolate 45 by oxygen consumption method
Aspergillus fumigatus [5] = test: Antimicrobial activity against Aspergillus fumigatus isolate 2 after 24 hrs by Etest; conditions: isolate 2, 24 h
Outline: (§1)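 Posaconazole Etest strips placed on RPMI 1640 agar with 2% glucose, pH 7.0, and run per the strip maker's instructions. Incubation at 35°C, with the MIC read at 24 h and at 48 h.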

Aspergillus fumigatus [6] = test: Antimicrobial activity against Aspergillus fumigatus isolate 4 after 24 hrs by Etest; conditions: isolate 4, 24 h
Outline: (§2)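 Posaconazole Etest strips on RPMI 1640 agar with 2% glucose, pH 7.0, run per the strip maker's instructions. Incubated at 35°C. MIC read at 24 h and at 48 h, matching the time in each line.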

Aspergillus fumigatus [7] = test: Antimicrobial activity against Aspergillus fumigatus isolate 6 after 24 hrs by Etest; conditions: isolate 6, 24 h
Aspergillus fumigatus [8] = test: Antimicrobial activity against Aspergillus fumigatus isolate 11 after 24 hrs by Etest; conditions: isolate 11, 24 h; outline: as §1
Aspergillus fumigatus [9] = test: Antimicrobial activity against Aspergillus fumigatus isolate 13 after 24 hrs by Etest; conditions: isolate 13, 24 h; outline: as §1
Aspergillus fumigatus [10] = test: Antimicrobial activity against Aspergillus fumigatus isolate 14 after 24 hrs by Etest; conditions: isolate 14, 24 h; outline: as §1
Aspergillus fumigatus [11] = test: Antimicrobial activity against Aspergillus fumigatus isolate 17 after 24 hrs by Etest; conditions: isolate 17, 24 h; outline: as §1
Aspergillus fumigatus [12] = test: Antimicrobial activity against Aspergillus fumigatus isolate 18 after 24 hrs by Etest; conditions: isolate 18, 24 h; outline: as §1
Aspergillus fumigatus [13] = test: Antimicrobial activity against Aspergillus fumigatus isolate 19 after 24 hrs by Etest; conditions: isolate 19, 24 h; outline: as §1
Aspergillus fumigatus [14] = test: Antimicrobial activity against Aspergillus fumigatus isolate 39 after 24 hrs by Etest; conditions: isolate 39, 24 h; outline: as §2
Aspergillus fumigatus [15] = test: Antimicrobial activity against Aspergillus fumigatus isolate 5 after 48 hrs by Etest; conditions: isolate 5, 48 h
Aspergillus fumigatus [16] = test: Antimicrobial activity against Aspergillus fumigatus isolate 6 after 48 hrs by Etest; conditions: isolate 6, 48 h
Aspergillus fumigatus [17] = test: Antimicrobial activity against Aspergillus fumigatus isolate 10 after 48 hrs by Etest; conditions: isolate 10, 48 h; outline: as §1
Aspergillus fumigatus [18] = test: Antimicrobial activity against Aspergillus fumigatus isolate 15 after 48 hrs by Etest; conditions: isolate 15, 48 h; outline: as §1
Aspergillus fumigatus [19] = test: Antimicrobial activity against Aspergillus fumigatus isolate 17 after 48 hrs by Etest; conditions: isolate 17, 48 h; outline: as §1
Aspergillus fumigatus [20] = test: Antimicrobial activity against Aspergillus fumigatus isolate 19 after 48 hrs by Etest; conditions: isolate 19, 48 h; outline: as §1
Aspergillus fumigatus [21] = test: Antimicrobial activity against Aspergillus fumigatus isolate 20 after 48 hrs by Etest; conditions: isolate 20, 48 h; outline: as §1
Aspergillus fumigatus [22] = test: Antimicrobial activity against Aspergillus fumigatus isolate 26 after 48 hrs by Etest; conditions: isolate 26, 48 h
Outline: (§3)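 Etest strips on RPMI 1640 agar with 2% glucose, pH 7.0, run per manufacturer's instructions. Incubated at 35°C; MIC read at 48 h.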

Aspergillus fumigatus [23] = test: Antimicrobial activity against Aspergillus fumigatus isolate 30 after 48 hrs by Etest; conditions: isolate 30, 48 h; outline: as §3
Aspergillus fumigatus [24] = test: Antimicrobial activity against Aspergillus fumigatus isolate 31 after 48 hrs by Etest; conditions: isolate 31, 48 h; outline: as §3
Aspergillus fumigatus [25] = test: Antimicrobial activity against Aspergillus fumigatus isolate 36 after 48 hrs by Etest; conditions: isolate 36, 48 h; outline: as §2
Aspergillus fumigatus [26] = test: Antimicrobial activity against Aspergillus fumigatus isolate 45 after 48 hrs by Etest; conditions: isolate 45, 48 h
Aspergillus fumigatus [27] = test: Antimicrobial activity against Aspergillus fumigatus isolate 2 by oxygen consumption method
Outline: (§4)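 Conidial suspension in RPMI 1640 broth with posaconazole at 0.25 and 2 μg/ml. Tubes agitated 12 h at 37°C in a biological oxygen monitor. Available oxygen was monitored continuously, and the MIC was assigned from the oxygen quantification.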

Aspergillus fumigatus [28] = test: Antimicrobial activity against Aspergillus fumigatus isolate 5 by oxygen consumption method
Aspergillus fumigatus [29] = test: Antimicrobial activity against Aspergillus fumigatus isolate 13 by oxygen consumption method; outline: as §4
Aspergillus fumigatus [30] = test: Antimicrobial activity against Aspergillus fumigatus isolate 15 by oxygen consumption method; outline: as §4
Aspergillus fumigatus [31] = test: Antimicrobial activity against Aspergillus fumigatus isolate 17 by oxygen consumption method; outline: as §4
Aspergillus fumigatus [32] = test: Antimicrobial activity against Aspergillus fumigatus isolate 20 by oxygen consumption method
Outline: (§5)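 Conidial suspension in RPMI 1640 broth, 1.5 ml, with two drug concentrations (0.25 and 2 μg/ml). Tubes agitated 12 h at 37°C in a biological oxygen monitor. Available oxygen monitored continuously and quantified to assign the MIC.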

Aspergillus fumigatus [33] = test: Antimicrobial activity against Aspergillus fumigatus isolate 22 by oxygen consumption method; outline: as §5
Aspergillus fumigatus [34] = test: Antimicrobial activity against Aspergillus fumigatus isolate 23 by oxygen consumption method; outline: as §5
Aspergillus fumigatus [35] = test: Antimicrobial activity against Aspergillus fumigatus isolate 24 by oxygen consumption method; outline: as §5
Aspergillus fumigatus [36] = test: Antimicrobial activity against Aspergillus fumigatus isolate 25 by oxygen consumption method; outline: as §5
Aspergillus fumigatus [37] = test: Antimicrobial activity against Aspergillus fumigatus isolate 1 by CLSI M38-A2 broth microdilution method
Outline: (§6)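 Posaconazole broth microdilution follows CLSI M38-A2. The MIC is the lowest concentration with no visible growth at 48 h. Candida parapsilosis ATCC 22019 and Candida krusei ATCC 6258 were included as QC strains in every run.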

Aspergillus fumigatus [38] = test: Antimicrobial activity against Aspergillus fumigatus isolate 4 by CLSI M38-A2 broth microdilution method
Outline: (§7)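 CLSI M38-A2 broth microdilution with posaconazole. MIC taken as the lowest concentration with no visible growth at 48 h. C. parapsilosis ATCC 22019 and C. krusei ATCC 6258 were included as QC strains in every run.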

Aspergillus fumigatus [39] = test: Antimicrobial activity against Aspergillus fumigatus isolate 7 by CLSI M38-A2 broth microdilution method
Aspergillus fumigatus [40] = test: Antimicrobial activity against Aspergillus fumigatus isolate 9 by CLSI M38-A2 broth microdilution method
Aspergillus fumigatus [41] = test: Antimicrobial activity against Aspergillus fumigatus isolate 16 by CLSI M38-A2 broth microdilution method; outline: as §6
Aspergillus fumigatus [42] = test: Antimicrobial activity against Aspergillus fumigatus isolate 20 by CLSI M38-A2 broth microdilution method
Outline: (§8)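 Reference broth microdilution per CLSI M38-A2. MIC read as absence of visible growth at 48 h. C. parapsilosis ATCC 22019 and C. krusei ATCC 6258 QC strains run in each test session.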

Aspergillus fumigatus [43] = test: Antimicrobial activity against Aspergillus fumigatus isolate 28 by CLSI M38-A2 broth microdilution method; outline: as §8
Aspergillus fumigatus [44] = test: Antimicrobial activity against Aspergillus fumigatus isolate 33 by CLSI M38-A2 broth microdilution method; outline: as §7
Aspergillus fumigatus [45] = test: Antimicrobial activity against Aspergillus fumigatus isolate 34 by CLSI M38-A2 broth microdilution method; outline: as §7
Aspergillus fumigatus [46] = test: Antimicrobial activity against Aspergillus fumigatus isolate 37 by CLSI M38-A2 broth microdilution method; outline: as §7

Compound: CC[C@@H]([C@H](C)O)n1ncn(-c2ccc(N3CCN(c4ccc(OC[C@@H]5CO[C@@](Cn6cncn6)(c6ccc(F)cc6F)C5)cc4)CC3)cc2)c1=O [POSACONAZOLE]
- MIC (Aspergillus fumigatus [1]): 0.125 µg/mL (≈ 0.178 µM)
- MIC (Aspergillus fumigatus [2]): 0.06 µg/mL (≈ 0.0856 µM)
- MIC (Aspergillus fumigatus [3]): 0.125 µg/mL (≈ 0.178 µM)
- MIC (Aspergillus fumigatus [4]): ≥ 0.5 µg/mL
- MIC (Aspergillus fumigatus [5]): 0.5 µg/mL (≈ 0.713 µM)
- MIC (Aspergillus fumigatus [6]): 0.125 µg/mL (≈ 0.178 µM)
- MIC (Aspergillus fumigatus [7]): 1 µg/mL (≈ 1.43 µM)
- MIC (Aspergillus fumigatus [8]): 0.125 µg/mL (≈ 0.178 µM)
- MIC (Aspergillus fumigatus [9]): 0.25 µg/mL (≈ 0.357 µM)
- MIC (Aspergillus fumigatus [10]): 0.25 µg/mL (≈ 0.357 µM)
- MIC (Aspergillus fumigatus [11]): 0.125 µg/mL (≈ 0.178 µM)
- MIC (Aspergillus fumigatus [12]): 0.125 µg/mL (≈ 0.178 µM)
- MIC (Aspergillus fumigatus [13]): 0.125 µg/mL (≈ 0.178 µM)
- MIC (Aspergillus fumigatus [14]): 1 µg/mL (≈ 1.43 µM)
- MIC (Aspergillus fumigatus [15]): > 16 µg/mL
- MIC (Aspergillus fumigatus [16]): 4 µg/mL (≈ 5.71 µM)
- MIC (Aspergillus fumigatus [17]): 0.25 µg/mL (≈ 0.357 µM)
- MIC (Aspergillus fumigatus [18]): 0.06 µg/mL (≈ 0.0856 µM)
- MIC (Aspergillus fumigatus [19]): 0.25 µg/mL (≈ 0.357 µM)
- MIC (Aspergillus fumigatus [20]): 0.25 µg/mL (≈ 0.357 µM)
- MIC (Aspergillus fumigatus [21]): 0.25 µg/mL (≈ 0.357 µM)
- MIC (Aspergillus fumigatus [22]): 0.25 µg/mL (≈ 0.357 µM)
- MIC (Aspergillus fumigatus [23]): 0.5 µg/mL (≈ 0.713 µM)
- MIC (Aspergillus fumigatus [24]): 0.125 µg/mL (≈ 0.178 µM)
- MIC (Aspergillus fumigatus [25]): 0.06 µg/mL (≈ 0.0856 µM)
- MIC (Aspergillus fumigatus [26]): 0.125 µg/mL (≈ 0.178 µM)
- MIC (Aspergillus fumigatus [27]): ≥ 0.5 µg/mL
- MIC (Aspergillus fumigatus [28]): ≥ 0.5 µg/mL
- MIC (Aspergillus fumigatus [29]): ≥ 0.5 µg/mL
- MIC (Aspergillus fumigatus [30]): ≤ 0.25 µg/mL
- MIC (Aspergillus fumigatus [31]): ≤ 0.25 µg/mL
- MIC (Aspergillus fumigatus [32]): ≤ 0.25 µg/mL
- MIC (Aspergillus fumigatus [33]): ≤ 0.25 µg/mL
- MIC (Aspergillus fumigatus [34]): ≤ 0.25 µg/mL
- MIC (Aspergillus fumigatus [35]): ≤ 0.25 µg/mL
- MIC (Aspergillus fumigatus [36]): ≤ 0.25 µg/mL
- MIC (Aspergillus fumigatus [37]): 1 µg/mL (≈ 1.43 µM)
- MIC (Aspergillus fumigatus [38]): 0.06 µg/mL (≈ 0.0856 µM)
- MIC (Aspergillus fumigatus [39]): 0.25 µg/mL (≈ 0.357 µM)
- MIC (Aspergillus fumigatus [40]): 0.25 µg/mL (≈ 0.357 µM)
- MIC (Aspergillus fumigatus [41]): 0.125 µg/mL (≈ 0.178 µM)
- MIC (Aspergillus fumigatus [42]): 0.125 µg/mL (≈ 0.178 µM)
- MIC (Aspergillus fumigatus [43]): 0.25 µg/mL (≈ 0.357 µM)
- MIC (Aspergillus fumigatus [44]): 0.125 µg/mL (≈ 0.178 µM)
- MIC (Aspergillus fumigatus [45]): 0.125 µg/mL (≈ 0.178 µM)
- MIC (Aspergillus fumigatus [46]): 0.125 µg/mL (≈ 0.178 µM)
